From ChEMBL document CHEMBL5678799 (Biochem J, 2009) come the findings set out here.

In data set [1] the test system is MEF. Briefly: Growth inhibition of mLST8 knockout MEF cells assessed reduction in cell viability at 3 uM incubated for 1 to 3 days by crystal violet staining based assay. The format is toxicity. To be noted: mouse, time 1-3 day. In short, it runs like this:
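MEFs seeded at 20000 cells per 1.91 cm2 well, grown overnight in 10% foetal bovine serum, then cultured 1, 2 or 3 days with 3 μM inhibitor, 100 nM rapamycin or DMSO. Medium changed every 24 h with freshly dissolved inhibitors. Cells fixed in 4% paraformaldehyde, stained with 0.1% Crystal Violet, dye extracted in 10% acetic acid, A590 read. Quadruplicate wells, expressed as % of DMSO control.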

The subject of data set [2] is Ribosomal protein S6 kinase beta-1 (Homo sapiens), P23443 [T412E]. Description: Inhibition of recombinant human His6-tagged S6K1 T412E mutant (1 to 421 residues) expressed in baculovirus infected Sf21 cells assessed as remaining activity at 1 uM using KKRNRTLTV as substrate incubated for 30 mins in presence of [gamma-33P]ATP by filter binding method relative to control. The gist of the method:
(§1)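 Incubations ran robotically for 30 min at room temperature (21 °C) under linear conditions. Results are percent activity remaining versus controls without compound, as the mean of triplicates ± S.D.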

In data set [3] the target is Ribosomal protein S6 kinase alpha-5 (Homo sapiens) (UniProt O75582). Description: Inhibition of recombinant human His6-tagged MSK1 (2 to 802 residues) expressed in baculovirus infected Sf21 cells assessed as remaining activity at 1 uM using GRPRTSSFAEGKK as substrate incubated for 30 mins in presence of [gamma-33P]ATP by filter binding method relative to control. In short, it runs like this:
(§2)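 Robotic radiometric panel assay, 30 min at room temperature (21 °C), with 10 mM magnesium acetate. […] Compound at 1 or 10 µM. Residual activity expressed relative to compound-free control; triplicate average ± S.D.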

The target in data set [4] is Tyrosine-protein kinase CSK (Homo sapiens) (UniProt P41240). Description: Inhibition of recombinant human N-terminal GST-tagged CSK (1 to 450 residues) expressed in Escherichia coli assessed as remaining activity at 10 uM Cdc2 peptide as substrate incubated for 30 mins in presence of [gamma-33P]ATP by filter binding method relative to control. In short, it runs like this:
as §1

Data set [5] deals with MAP kinase-interacting serine/threonine-protein kinase 1 (Homo sapiens) (UniProt Q9BUB5). Briefly: Inhibition of recombinant human N-terminal GST-tagged C-terminal His6-tagged MNK1 (2 to 424 residues) expressed in Escherichia coli assessed as remaining activity at 10 uM using eIF4E as substrate incubated for 30 mins in presence of [gamma-33P]ATP by filter binding method relative to control.
Sequence of MAP kinase-interacting serine/threonine-protein kinase 1 (Homo sapiens) (Q9BUB5 whole entry, looked up, the tested form may be a part): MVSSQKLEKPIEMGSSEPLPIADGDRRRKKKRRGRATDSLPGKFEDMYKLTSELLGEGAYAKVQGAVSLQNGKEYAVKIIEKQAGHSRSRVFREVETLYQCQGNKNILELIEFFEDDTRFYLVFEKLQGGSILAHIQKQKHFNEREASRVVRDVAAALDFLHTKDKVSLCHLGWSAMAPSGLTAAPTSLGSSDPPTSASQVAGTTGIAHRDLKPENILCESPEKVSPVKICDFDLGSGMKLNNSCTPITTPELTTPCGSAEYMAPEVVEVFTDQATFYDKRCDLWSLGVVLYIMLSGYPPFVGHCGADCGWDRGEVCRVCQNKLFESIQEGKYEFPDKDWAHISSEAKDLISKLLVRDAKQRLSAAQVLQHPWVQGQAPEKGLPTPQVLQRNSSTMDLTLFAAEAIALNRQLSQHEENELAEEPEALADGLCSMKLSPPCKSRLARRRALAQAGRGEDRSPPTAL

In data set [6] the test system is MEF. Briefly: Induction of cell cycle arrest in mLST8 knockout MEF cells assessed as accumulation at S phase at 3 uM incubated for 1 to 3 days by propidium iodide staining based flow cytometric analysis (reference value: 59.7 +/- 0.49%). To be noted: mouse, time 1-3 day. Format: toxicity.
Data set [7] has as its target T1, mTORC2 (Homo sapiens) (UniProt P42345+Q6R327+Q9BVC4+Q9BPZ7). To be noted: HEK293, dose 30-1000 nM, time 30.0 min.
The target in data set [8] is cAMP-dependent protein kinase catalytic subunit alpha (Homo sapiens) (UniProt P17612). Description: Inhibition of recombinant human N-terminal GST-tagged PKAalpha (2 to 351 residues) expressed in Escherichia coli assessed as remaining activity at 10 uM using Kemptide as substrate incubated for 30 mins in presence of [gamma-33P]ATP by filter binding method relative to control. The gist of the method: (§3)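 Panel assays were run for 30 min at 21 °C, within the linear range for time and enzyme. […] Results are percent activity remaining relative to compound-free control, averaged from triplicate ± S.D.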

Data set [9] concerns the target Eukaryotic elongation factor 2 kinase (Homo sapiens) (UniProt O00418). Description: Inhibition of recombinant human N-terminal GST-tagged EF2K (2 to 725 residues) expressed in Escherichia coli assessed as remaining activity at 1 uM using RKKFGESKTKTKEFL as substrate incubated for 30 mins in presence of [gamma-33P]ATP by filter binding method relative to control. In short, it runs like this:
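Kinase panel run robotically at 21 °C for 30 min, linear in time and enzyme. […] Compound tested at 1 or 10 µM. Activity given as percentage of incubations without compound, mean of triplicates ± S.D.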

Data set [10] concerns the target Maternal embryonic leucine zipper kinase (Homo sapiens) (UniProt Q14680). Briefly: Inhibition of recombinant human N-terminal GST/C-terminal His6-tagged MELK (2 to 651 residues) expressed in Escherichia coli assessed as remaining activity at 10 uM using KKLNRTLSFAEPG as substrate incubated for 30 mins in presence of [gamma-33P]ATP by filter binding method relative to control. The gist of the method: (§4)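 Incubation was 30 min at room temperature (21 °C) under conditions linear with time and enzyme amount. Activity is reported as percent of control lacking compound, triplicate mean ± S.D.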

In data set [11] the target is Mitogen-activated protein kinase 1 (Homo sapiens) (UniProt P28482). Briefly: Inhibition of recombinant human N-terminal GST-tagged ERK2 (2 to 360 residues) expressed in Escherichia coli assessed as remaining activity at 10 uM using MBP as substrate incubated for 30 mins in presence of [gamma-33P]ATP by filter binding method relative to control. The gist of the method: as §4
Sequence of Mitogen-activated protein kinase 1 (Homo sapiens) (P28482 whole entry, the tested form may be a part): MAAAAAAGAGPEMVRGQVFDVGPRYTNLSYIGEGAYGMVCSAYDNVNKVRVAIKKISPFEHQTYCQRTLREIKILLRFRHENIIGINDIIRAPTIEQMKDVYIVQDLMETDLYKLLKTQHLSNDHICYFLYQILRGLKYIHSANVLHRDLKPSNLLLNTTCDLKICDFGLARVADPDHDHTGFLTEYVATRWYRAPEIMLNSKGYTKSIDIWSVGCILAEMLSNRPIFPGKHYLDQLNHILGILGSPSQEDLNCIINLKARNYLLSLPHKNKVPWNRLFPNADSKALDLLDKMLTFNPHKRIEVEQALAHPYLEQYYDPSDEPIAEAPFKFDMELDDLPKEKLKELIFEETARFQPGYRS

Data set [12] deals with T1, mTORC2 (Homo sapiens). To be noted: HEK293, dose 30-1000 nM, time 30.0 min. This is another data set of the same source.
Data set [13] has as its target Vascular endothelial growth factor receptor 1 (Homo sapiens) (UniProt P17948). Description: Inhibition of recombinant human N-terminal GST-tagged VEGFR1 (784 to 1338 residues) expressed in baculovirus infected Sf21 cells assessed as remaining activity at 1 uM using KKKSPGEYVNIEFG as substrate incubated for 30 mins in presence of [gamma-33P]ATP by filter binding assay relative to control. In short, it runs like this: as §3

For data set [14], the species on record is Homo sapiens. Description: Inhibition of choline kinase (unknown origin) assessed as remaining activity at 10 uM using choline as substrate incubated for 30 mins in presence of ATP by Kinase Glo assay relative to control. In short, it runs like this: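 Choline kinase assayed with 1 mM choline, 1 μM ATP in 25 mM glycine/NaOH pH 8.5, 67 mM KCl, 5 mM MgCl2, 1 mM DTT, 30 min at room temperature. Stopped with Kinase-Glo Plus, luminescence read after 10 min. Activity relative to control, triplicate.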

The target in data set [15] is Serine/threonine-protein kinase Chk1 (Homo sapiens) (UniProt O14757). Description: Inhibition of recombinant human N-terminal GST-tagged CHK1 (1 to 476 residues) expressed in baculovirus infected Sf21 cells assessed as remaining activity at 1 uM using CHKtide as substrate incubated for 30 mins in presence of [gamma-33P]ATP by filter binding method relative to control. The gist of the method:
as §2

The target of data set [16] is Phosphatidylinositol 3-kinase catalytic subunit type 3 (Homo sapiens) (UniProt Q8NEB9). Description: Inhibition of VPS34 (unknown origin) assessed as remaining activity at 1 uM using phosphatidylinositol as substrate incubated for 60 mins in presence of ATP relative to control.
Sequence of Phosphatidylinositol 3-kinase catalytic subunit type 3 (Homo sapiens) (Q8NEB9 whole entry): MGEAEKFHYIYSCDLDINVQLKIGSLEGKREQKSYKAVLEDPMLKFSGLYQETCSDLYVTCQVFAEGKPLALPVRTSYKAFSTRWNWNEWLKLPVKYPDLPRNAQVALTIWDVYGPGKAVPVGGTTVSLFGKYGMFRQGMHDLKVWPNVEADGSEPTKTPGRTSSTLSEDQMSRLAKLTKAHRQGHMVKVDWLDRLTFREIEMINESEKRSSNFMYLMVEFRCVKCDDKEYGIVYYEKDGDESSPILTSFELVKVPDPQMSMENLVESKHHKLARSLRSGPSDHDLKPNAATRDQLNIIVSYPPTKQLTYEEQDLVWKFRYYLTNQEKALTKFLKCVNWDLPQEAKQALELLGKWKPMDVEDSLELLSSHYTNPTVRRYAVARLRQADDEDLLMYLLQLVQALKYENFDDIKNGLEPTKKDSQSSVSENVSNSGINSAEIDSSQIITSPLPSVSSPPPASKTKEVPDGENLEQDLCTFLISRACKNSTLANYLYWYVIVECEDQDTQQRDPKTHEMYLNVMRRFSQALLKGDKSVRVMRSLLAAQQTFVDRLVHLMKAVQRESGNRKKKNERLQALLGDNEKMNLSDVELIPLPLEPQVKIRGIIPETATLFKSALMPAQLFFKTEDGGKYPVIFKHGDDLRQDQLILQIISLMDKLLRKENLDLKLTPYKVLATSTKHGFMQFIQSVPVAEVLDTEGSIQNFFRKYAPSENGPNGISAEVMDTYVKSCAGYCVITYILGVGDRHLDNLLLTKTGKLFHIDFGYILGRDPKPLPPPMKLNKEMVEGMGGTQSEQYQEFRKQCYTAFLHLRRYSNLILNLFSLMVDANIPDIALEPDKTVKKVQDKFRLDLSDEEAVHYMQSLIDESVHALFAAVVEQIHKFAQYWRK

Active and inactive are the calls of the source. The rule behind the calls is not given here.

Sequence of Ribosomal protein S6 kinase alpha-5 (Homo sapiens) (O75582 whole entry, looked up, the tested form may be a part): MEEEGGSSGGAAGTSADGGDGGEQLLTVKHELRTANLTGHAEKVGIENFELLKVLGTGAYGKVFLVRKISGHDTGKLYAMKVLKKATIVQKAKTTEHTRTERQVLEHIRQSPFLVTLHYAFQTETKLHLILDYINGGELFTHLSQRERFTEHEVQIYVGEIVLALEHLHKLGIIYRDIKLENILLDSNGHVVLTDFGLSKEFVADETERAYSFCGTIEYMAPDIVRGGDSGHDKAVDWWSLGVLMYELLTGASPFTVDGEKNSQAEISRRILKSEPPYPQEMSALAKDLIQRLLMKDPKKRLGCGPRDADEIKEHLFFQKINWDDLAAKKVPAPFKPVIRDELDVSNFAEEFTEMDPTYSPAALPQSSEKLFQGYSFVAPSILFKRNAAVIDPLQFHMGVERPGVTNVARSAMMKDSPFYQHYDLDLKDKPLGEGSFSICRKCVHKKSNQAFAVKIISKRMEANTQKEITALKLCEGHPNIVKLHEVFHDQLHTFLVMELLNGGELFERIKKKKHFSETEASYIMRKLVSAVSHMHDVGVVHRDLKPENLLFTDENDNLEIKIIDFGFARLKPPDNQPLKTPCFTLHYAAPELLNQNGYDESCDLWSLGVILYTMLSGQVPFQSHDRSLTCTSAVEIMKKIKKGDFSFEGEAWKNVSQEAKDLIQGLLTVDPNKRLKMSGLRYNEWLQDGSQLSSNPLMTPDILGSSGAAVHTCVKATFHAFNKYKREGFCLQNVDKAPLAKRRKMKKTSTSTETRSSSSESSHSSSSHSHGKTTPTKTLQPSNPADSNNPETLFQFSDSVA
Sequence of Maternal embryonic leucine zipper kinase (Homo sapiens) (Q14680 whole entry, looked up, the tested form may be a part): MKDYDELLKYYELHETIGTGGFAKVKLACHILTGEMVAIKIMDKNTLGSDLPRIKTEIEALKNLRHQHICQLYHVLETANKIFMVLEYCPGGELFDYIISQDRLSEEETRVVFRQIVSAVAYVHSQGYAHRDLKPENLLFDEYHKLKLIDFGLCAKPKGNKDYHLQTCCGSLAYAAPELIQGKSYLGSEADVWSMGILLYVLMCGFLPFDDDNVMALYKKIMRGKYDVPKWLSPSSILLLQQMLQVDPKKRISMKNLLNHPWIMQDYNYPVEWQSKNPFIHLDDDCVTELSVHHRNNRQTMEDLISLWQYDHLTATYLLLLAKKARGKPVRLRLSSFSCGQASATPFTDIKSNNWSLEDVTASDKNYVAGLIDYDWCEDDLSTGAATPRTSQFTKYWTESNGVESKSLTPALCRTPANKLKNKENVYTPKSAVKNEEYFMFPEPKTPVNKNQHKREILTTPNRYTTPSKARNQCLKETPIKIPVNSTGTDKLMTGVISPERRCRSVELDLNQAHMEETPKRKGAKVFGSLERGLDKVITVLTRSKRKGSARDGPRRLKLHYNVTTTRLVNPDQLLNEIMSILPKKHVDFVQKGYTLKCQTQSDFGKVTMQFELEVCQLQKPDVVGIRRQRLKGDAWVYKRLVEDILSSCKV
Sequence of Serine/threonine-protein kinase Chk1 (Homo sapiens) (O14757 whole entry, the tested form may be a part): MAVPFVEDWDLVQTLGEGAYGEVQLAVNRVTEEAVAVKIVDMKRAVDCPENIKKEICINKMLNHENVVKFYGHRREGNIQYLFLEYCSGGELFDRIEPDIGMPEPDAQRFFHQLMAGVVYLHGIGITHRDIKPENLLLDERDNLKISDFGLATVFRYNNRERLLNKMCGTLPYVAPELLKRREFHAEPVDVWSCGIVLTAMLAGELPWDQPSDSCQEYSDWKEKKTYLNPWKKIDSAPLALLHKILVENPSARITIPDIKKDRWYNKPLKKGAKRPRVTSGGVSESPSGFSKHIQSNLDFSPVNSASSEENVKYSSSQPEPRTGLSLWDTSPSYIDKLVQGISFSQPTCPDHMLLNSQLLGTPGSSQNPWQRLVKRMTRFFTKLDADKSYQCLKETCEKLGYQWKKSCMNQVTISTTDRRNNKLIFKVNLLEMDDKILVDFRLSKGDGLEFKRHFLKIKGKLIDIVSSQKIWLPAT
Sequence of Ribosomal protein S6 kinase beta-1 (Homo sapiens), P23443 [T412E] (P23443 whole entry T412E, looked up, the tested form may be a part): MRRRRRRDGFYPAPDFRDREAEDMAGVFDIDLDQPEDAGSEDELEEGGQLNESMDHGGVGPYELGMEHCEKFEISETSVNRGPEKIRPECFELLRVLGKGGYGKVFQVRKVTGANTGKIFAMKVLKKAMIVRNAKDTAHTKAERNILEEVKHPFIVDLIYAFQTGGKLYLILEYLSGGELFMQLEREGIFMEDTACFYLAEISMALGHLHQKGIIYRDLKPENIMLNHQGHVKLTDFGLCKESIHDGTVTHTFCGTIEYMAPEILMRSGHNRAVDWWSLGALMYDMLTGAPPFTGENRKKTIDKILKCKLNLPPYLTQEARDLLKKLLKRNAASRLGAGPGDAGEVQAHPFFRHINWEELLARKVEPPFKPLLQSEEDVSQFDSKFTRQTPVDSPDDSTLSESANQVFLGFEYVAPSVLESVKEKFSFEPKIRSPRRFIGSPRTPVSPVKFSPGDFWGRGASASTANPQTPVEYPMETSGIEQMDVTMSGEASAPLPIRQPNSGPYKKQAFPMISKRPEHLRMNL
Sequence of Eukaryotic elongation factor 2 kinase (Homo sapiens) (O00418 whole entry, the tested form may be a part): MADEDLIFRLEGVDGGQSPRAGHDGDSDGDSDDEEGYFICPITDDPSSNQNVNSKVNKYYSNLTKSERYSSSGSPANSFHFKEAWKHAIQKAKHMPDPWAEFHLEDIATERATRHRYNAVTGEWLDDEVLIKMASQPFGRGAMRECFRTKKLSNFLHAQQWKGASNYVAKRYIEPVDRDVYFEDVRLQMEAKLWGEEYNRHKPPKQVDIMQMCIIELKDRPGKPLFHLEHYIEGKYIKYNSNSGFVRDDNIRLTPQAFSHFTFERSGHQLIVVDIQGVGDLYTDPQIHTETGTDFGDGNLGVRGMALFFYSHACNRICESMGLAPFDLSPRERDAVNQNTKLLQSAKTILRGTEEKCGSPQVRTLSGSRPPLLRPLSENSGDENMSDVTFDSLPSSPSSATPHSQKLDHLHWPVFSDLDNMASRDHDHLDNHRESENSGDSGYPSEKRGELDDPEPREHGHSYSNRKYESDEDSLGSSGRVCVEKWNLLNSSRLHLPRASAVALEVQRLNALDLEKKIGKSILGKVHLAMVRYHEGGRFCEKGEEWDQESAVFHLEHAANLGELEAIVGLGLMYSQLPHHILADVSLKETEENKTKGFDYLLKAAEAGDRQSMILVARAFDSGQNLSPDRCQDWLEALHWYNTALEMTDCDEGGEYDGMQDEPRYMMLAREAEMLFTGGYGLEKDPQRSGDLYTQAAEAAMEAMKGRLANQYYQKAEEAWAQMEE

`COc1ccc(-c2ccc3c(N4CCOCC4)nc(N4C[C@@H](C)O[C@@H](C)C4)nc3n2)cc1CO` [Ku-0063794]: in data set [1], the “growth inhibition (GI)” value is on record as “Toxic”. In addition, the Activity in data set [2] was 104%; in data set [3], 101%; in [4], 99%; in data set [5], 75%; in data set [6], 36.5%; in [8] it was 85%. For the same compound, the Activity in data set [9] is 88%; in data set [10], 72%; in [11] it was 92%; in data set [13] it was 92%; in [14], 102%; in data set [15] it was 87%. Further, the Activity in data set [16] was found to be 101%. Further, the inhibition entry in data set [7] and in [12] was “Active” throughout.
